Results gathered from unrelated publications.
Lines come from different studies, so protocols differ.
CDK2: Cyclin-dependent kinase 2 (CDK2, Homo sapiens, UniProt P24941)
CDK2 with cyclin E1: Cyclin-dependent kinase 2, with cyclin E1 (CDK2, Homo sapiens, UniProt P24941)
CDK2 with cyclin E: Cyclin-dependent kinase 2, with cyclin E (CDK2, Homo sapiens, UniProt P24941)
CDK2 with cyclin A: Cyclin-dependent kinase 2, with cyclin A (CDK2, Homo sapiens, UniProt P24941)

Compound | target | read-out | mode | method | quantity | value
OCc1c(-c2ccc(F)cc2)nc2sc3c(n12)CCCC3 | CDK2 | enzyme activity | inhibitor | mobility shift | IC50 | 19 µM
O=c1cc(-c2ccccc2)oc2ccc3ccccc3c12 | CDK2 with cyclin E1 | enzyme activity | inhibitor | ADP detection | IC50 | > 10 µM
O=S(=O)(/C=C/c1ccc(C(F)(F)F)cc1)c1ccc(-c2csc(-c3ccccc3)n2)cc1 | CDK2 | enzyme activity | inhibitor | mobility shift | IC50 | 26 µM
CN(C)CCNc1nc2ccccc2c2[nH]c3ccccc3c12 | CDK2 with cyclin E | enzyme activity | inhibitor | radiometric | IC50 | 70 µM
C=CC(=O)Nc1ccc(N2CCC[C@@H](Nc3ncc(Cl)c(-c4c[nH]c5ccccc45)n3)C2)c(F)c1 | CDK2 with cyclin A | enzyme activity | inhibitor | FRET | IC50 | 4.02 µM
COc1cccc(OC)c1CNC(=O)c1ccc2c(c1)C(=NNc1ccc(S(N)(=O)=O)cc1)C(=O)N2 | CDK2 | binding |  |  | Kd | 0.0226 µM
CN1CCC(c2c(O)cc(O)c3c(=O)cc(-c4ccccc4)oc23)C(O)C1 (centres unmarked) | CDK2 with cyclin A | enzyme activity | inhibitor |  | IC50 | 0.196 µM
CN(C)CCNC1=Nc2ccccc2-c2[nH]c3ccccc3c2C1 | CDK2 with cyclin E | enzyme activity | inhibitor | radiometric | IC50 | 73 µM
Cc1cc(Nc2cc3ncccc3c(N[C@@H]3C[C@H]4CC[C@@H](C3)N4CCC#N)n2)n[nH]1 | CDK2 | binding |  | competition with immobilised ligand | Kd | 0.75 µM
CN(C)CCNS(=O)(=O)c1ccc(N/C=C2\C(=O)Nc3ccccc32)cc1 | CDK2 | binding |  |  | Kd | 1.06 µM
C=CC(=O)Nc1ccc(O[C@@H]2CCC[C@@H](Nc3ncc(Cl)c(-c4c[nH]c5ccccc45)n3)C2)cc1 | CDK2 with cyclin A | enzyme activity | inhibitor | FRET | IC50 | > 10 µM
c1ccc(CNc2ncnc3nc[nH]c23)cc1 | Cyclin-dependent kinase 2, with cyclin A (CDK2, Homo sapiens, UniProt P24941, F80G) | enzyme activity | inhibitor | radiometric | IC50 | ~1 µM
O=C(Nc1cc(C2CCCCC2)[nH]n1)c1ccc(Br)cc1 | CDK2 | thermal stability |  | DSF | Kd | > 100 µM
COc1c(C(=O)/C=C(\O)c2ccccc2)ccc2occc12 | CDK2 with cyclin E1 | enzyme activity | inhibitor | ADP detection | IC50 | > 100 µM
